Screening data as filed in PubChem.
A selection: hits, their analogues and other compounds. The true share with any hit is near 2.3%.
Scp-1 inhibitor: Scp-1 phosphatase inhibitors, primary screen, biochemical, colorimetric, uHTS. inhibition, % at 20 µM. Recombinant Scp1, phosphopeptide, malachite green phosphate absorbance. hit rate 0.88% among 340,000. Carboxy-terminal domain RNA polymerase II polypeptide A small phosphatase 1 (Homo …;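 active means inhibition above about 50% at 20 µM, limit read from the data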
Target sequence (Q9GZU7 76-261 limits assumed): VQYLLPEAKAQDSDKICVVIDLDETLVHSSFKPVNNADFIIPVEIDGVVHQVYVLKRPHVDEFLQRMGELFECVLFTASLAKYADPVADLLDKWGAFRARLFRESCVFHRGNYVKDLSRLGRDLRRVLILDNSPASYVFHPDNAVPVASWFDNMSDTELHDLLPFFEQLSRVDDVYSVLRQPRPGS
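Incubation: 45 min enzyme reaction at room temperature / System: truncated SCP-1 phosphatase (76-261aa) / Reagent: Phospho 17-mer peptide substrate / Buffer or medium: Acidic Tris acetate buffer with magnesium and detergent / Signal: absorbance at 630 nm / Doses: one concentration, 20 µM, with 1.0% DMSO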
DNMT1 inh: human DNMT1 methyltransferase inhibitors, primary screen, biochemical, molecular beacon, fluorescence, HinP1I cleavage, uHTS | DNA (cytosine-5)-methyltransferase 1 (Homo sapiens), P26358 | AID 588458, 2011 | hit rate 0.83% among 360,000 | inhibition (reported as % activation of signal), % at 10 µM; in the data active means inhibition above about 50%
LMPTP inh: LMPTP phosphatase inhibitors, primary screen, biochemical, fluorescence intensity, uHTS; Low molecular weight phosphotyrosine protein phosphatase (Homo sapiens), P24666; recombinant LMPTP-A, OMFP fluorogenic substrate; inhibition, % at 20 µM; hit rate 0.22% among 360,000;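 active means compounds that cut the enzyme signal by at least half of the control window in the single-dose screen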
Target sequence (P24666 whole entry, looked up): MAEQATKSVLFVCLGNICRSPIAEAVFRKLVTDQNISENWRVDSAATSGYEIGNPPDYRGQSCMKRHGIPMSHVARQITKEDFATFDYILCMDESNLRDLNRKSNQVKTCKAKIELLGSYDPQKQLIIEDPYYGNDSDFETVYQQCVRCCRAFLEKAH
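Assay system: LMPTP-A, protein tyrosine phosphatase of low molecular weight / Medium: pH 6.0 Bis-Tris buffer with DTT and Triton X-100 / Schedule: 50 min enzyme reaction at room temperature, protected from light / Measured by: endpoint fluorescence intensity from OMFP dephosphorylation / Read-out basis: % inhibition relative to no-enzyme and uninhibited control wells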
SUMO1 PPI mod: modulators of SUMO1 protein-protein interactions, primary screen, biochemical, uHTS; Small ubiquitin-related modifier 1 (Homo sapiens), P63165; SUMO1 binding to a labelled peptide, TR-FRET, 1 h; inhibition, % at 20 µM; hit rate 0.33% among 360,000; AID 602429, 2012; in the data active means inhibition above about 37%
Target sequence (P63165 whole entry, looked up): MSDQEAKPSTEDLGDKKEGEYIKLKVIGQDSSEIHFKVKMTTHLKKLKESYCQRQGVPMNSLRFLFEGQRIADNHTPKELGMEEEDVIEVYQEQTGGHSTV
STEP inh: STEP phosphatase inhibitors, primary screen, biochemical, fluorescence intensity, uHTS. Tyrosine-protein phosphatase non-receptor type 5 (Homo sapiens), P54829. recombinant STEP, OMFP fluorogenic substrate. inhibition, % at 20 µM. hit rate 0.25% among 360,000;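 active means inhibition at 20 µM, scaled per plate between control wells, above about 37%, limit read from the data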
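System: isolated STEP enzyme; schedule: 20 min enzyme reaction at room temperature, protected from light; medium: Bis-Tris buffer pH 6.0, 2.5 mM DTT, 0.005% Tween 20; signal: fluorescence, 480/540 nm; dosing: single compound dose of 20 µM, 1% DMSO final; also added: OMFP substrate, 25 µM final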
Rpn11 inh: Rpn11 (PSMD14) deubiquitinase inhibitors, primary screen, biochemical, fluorescence polarization, uHTS. 26S proteasome non-ATPase regulatory subunit 14 (Homo sapiens), O00487. human 26S proteasome, Ub4-pepOG fluorescence polarization; 20S core pre-blocked with epoxomicin. inhibition, % at 20 µM. hit rate 0.59% among 360,000. AID 588493, 2011;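 active means inhibition at 20 µM, scaled to each plate's controls, above about 33%, limit read from the data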
Scp-1 conf: Scp-1 phosphatase inhibitors, retest, confirmation, biochemical, colorimetric, single concentration; shares compounds with Scp-1 inhibitor; recombinant SCP-1 catalytic domain, phosphate release, malachite green absorbance; inhibition, % at 20 µM; hit rate 61% among 2,500
MG interference: colorimetric readout interference by compounds, confirmation, artefact control for Scp-1 inhibitor project, biochemical, single concentration; shares compounds with Scp-1 inhibitor; Colorimetric interference counterscreen, malachite green absorbance 630 nm; apparent inhibition (interference), % at 20 µM; 2,500 tested, under 10 active; AID 540313, 2011;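 further: compounds added after enzyme reaction finished so only phosphate colour detection is probed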
Scp-1 Tm shift: Scp-1 binding by thermal shift, confirmation, orthogonal assay for Scp-1 inhibitor project, biophysical, differential scanning fluorimetry. shares compounds with Scp-1 inhibitor. hit rate 25% among 1,500. thermal shift relative to vanadate control, % at 40 µM. Recombinant SCP1, Sypro Orange thermal shift Tm;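 active means substances whose mean melting-temperature shift, as a percentage of the reference inhibitor's shift, reaches about 5.3%, limit read from the data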
Hits are given with their value; . = inactive; / = no result shown.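 How the source made its calls, unless noted: active means inhibition of at least 30% at 20 µM; inactive means the rest.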

SMILES	Scp-1 inhibitor	DNMT1 inh	LMPTP inh	SUMO1 PPI mod	STEP inh	Rpn11 inh	Scp-1 conf	MG interference	Scp-1 Tm shift
COc1cccc(NS(=O)(=O)c2cc3c(cc2C)N(C(C)=O)CCO3)c1	87.3	.	.	.	.	.	.	.	/
Cc1cc(C(=O)OCC(=O)NC2CCCCC2C)c2ccccc2n1 (stereo unspecified)	.	.	.	.	.	.	/	/	/
Cn1c(SCC(=O)Nc2ccccc2Br)nnc1-c1cnccn1	.	.	.	.	.	.	/	/	/
COc1ccc(-c2noc(CCC(=O)N3CCN(c4ccccc4Cl)CC3)n2)cc1	.	.	.	.	.	.	/	/	/
COc1ccc(S(=O)(=O)NNC(=O)Cc2csc(C)n2)cc1[N+](=O)[O-]	60.2	.	.	.	.	.	64.2	.	.
CCCCN(CCCC)S(=O)(=O)c1ccc(NC(=O)Cc2cccs2)cc1	54	.	.	.	.	.	58	.	7.6
C#Cc1ccc([C@H]2C=C(C(=O)O)O[C@@H](OCc3ccc(CO)cc3)C2)cc1	50	.	.	.	.	.	48	.	.
CN(C)C(=O)c1ccc(NC(=O)c2cc(-c3ccco3)nc3ccccc23)cc1	65.8	50.2	.	.	.	.	58.0	.	.
COc1ccc(N2CC(C(=O)N/N=C/c3ccccc3)CC2=O)cc1 (stereo unspecified)	.	.	.	.	.	.	.	.	/
Fc1ccc2cnc(-c3ccccc3)c(-c3cc(C(F)(F)F)cc(C(F)(F)F)c3)c2c1	58	.	.	.	.	.	.	.	/
O=C(CN1C(=O)/C(=C2/SC(=S)N(CCS(=O)(=O)O)C2=O)c2ccccc21)Nc1cccc(Br)c1	82	.	.	.	87	.	81	.	16
CCOc1cc(-c2cc(-c3ccc(N)cc3)nc(N)c2C#N)ccc1O	.	.	.	.	.	.	/	/	/
CN(C)CCOc1ccccc1-c1ccccc1	76.0	.	.	.	.	.	.	.	/
CCCNC(=O)C1(CC2CC(c3ccccc3)=NO2)CCN(C(=O)C2(C)CC2)CC1 (stereo unspecified)	.	.	.	.	.	.	/	/	/
O=C(O)c1ccc(-n2ncc3c2/C(=C\c2cccc([N+](=O)[O-])c2)CC3)cc1	64	.	.	.	.	.	64	.	.
CN(C)c1ccc(CNS(=O)(=O)c2csc(C(N)=O)c2)cc1	.	.	.	.	.	.	.	.	/
CN(Cc1cnc2nc(N)nc(N)c2n1)c1ccc(C(=O)NC(CCC(=O)O)C(=O)O)cc1 (stereo unspecified)	62	.	.	.	.	.	70	.	.
CC(=O)c1sc(C(=O)O)c(-c2ccco2)c1-c1ccco1	59.1	.	.	.	.	.	31.8	.	.
CC(=O)N1CCOc2ccc(S(=O)(=O)NC[C@H]3O[C@@H](n4ccc(=O)[nH]c4=O)[C@H](O)[C@@H]3O)cc21	.	.	.	.	.	.	.	.	/
O=C1NC(c2cccc(OCc3ccccc3)c2)Nc2ccccc21 (stereo unspecified)	.	.	.	.	.	.	/	/	/
CCOC(=O)c1cc2c(=O)n3cccc(C)c3nc2n(Cc2ccco2)c1=NC(=O)c1cccnc1	52.0	.	.	.	.	.	43.7	.	6.9
CCC(=O)N1CCN(c2ccccc2NC(=O)COc2ccccc2Cl)CC1	.	.	.	.	.	.	/	/	/
O=C(Nc1cccc(Cl)c1)C1CCCN(C2=NS(=O)(=O)c3ccccc32)C1 (stereo unspecified)	.	.	.	.	.	.	/	/	/
N#Cc1ccsc1NC(=O)COC(=O)C1=NNC(=O)CC1	71	.	62	38	.	.	49	.	.
CCOc1ccc(C(=O)NCc2ccc3c(c2)OCO3)cc1OCC	.	.	.	.	.	.	/	/	/
SMILES	Scp-1 inhibitor	DNMT1 inh	LMPTP inh	SUMO1 PPI mod	STEP inh	Rpn11 inh	Scp-1 conf	MG interference	Scp-1 Tm shift
Cc1ccc2ccccc2[n+]1CCCS(=O)(=O)[O-]	.	.	.	.	.	.	/	/	/
FC(F)(F)c1cnc(C(c2ccccc2)c2ncn[nH]2)c(Cl)c1 (stereo unspecified)	98.5	.	.	.	.	.	.	.	/
CN(Cc1cnc2nc(N)nc(N)c2n1)c1ccc(C(=O)NC(CCC(=O)O)C(=O)O)cc1C(F)(F)F (stereo unspecified)	50	.	.	.	.	.	.	.	/
COc1ccc(S(=O)(=O)N2CCOCC2)cc1NC(=O)COc1ccc2c(C)cc(=O)oc2c1	.	.	.	.	.	.	/	/	/
O=C(Cc1cccs1)Nc1ccc(S(=O)(=O)N2CCCC2)cc1	59	.	.	.	.	.	75	.	6.1
Clc1ccc(C2Nc3cccc4cccc(c34)N2)cc1	.	.	.	.	.	.	/	/	/
COc1ccc(CNC(=O)CNS(=O)(=O)c2ccc(Cl)cc2)cc1	.	.	.	.	.	.	/	/	/
COc1ccc(Cl)cc1-c1cc(C(=O)NCc2cccs2)[nH]n1	/	.	.	.	.	.	/	/	/
CCc1ccc(-n2nnnc2SCC(=O)Nc2ccc(NC(C)=O)cc2)cc1	.	.	.	.	.	.	/	/	/
Cc1ccc(Cl)cc1NC(=O)Nc1c(C)n(C)n(-c2ccccc2)c1=O	76	.	.	.	.	.	.	.	/
C#Cc1ccc([C@@H]2C=C(C(=O)NCc3ccccc3)O[C@H](OCc3ccc(CO)cc3)C2)cc1	.	.	.	.	.	.	/	/	/
CCOC(=O)Cn1c(=NC(=O)c2sc3ccccc3c2Cl)sc2cc(S(N)(=O)=O)ccc21	67	.	58	.	.	.	75	.	7.9
Cn1cc(/C=N/NC(=O)c2cc3cc(Br)ccc3o2)c2ccccc21	62	.	.	.	.	.	.	.	/
Cc1cc(Nc2ccccc2)n(-c2ccc(Br)cc2)n1	54	.	.	.	.	.	.	.	/
O=C(COC(=O)C1CC1)NCCc1ccc(Cl)cc1	.	.	.	.	.	.	/	/	/
Cc1ccccc1NC(=S)N(Cc1cccnc1)Cc1ccccc1Cl	.	.	.	.	.	.	/	/	/
